Ten compounds from ChEMBL document CHEMBL1128490, “(+/-)-(Z)-2-(aminomethyl)-1-phenylcyclopropanecarboxamide derivatives as a new prototype of NMDA receptor antagonists” (J Med Chem, 1995) can be followed below.

Assay [1] has as its system Mus musculus. Put plainly: Percentage protection against NMDA-induced lethality in mice by the compound at 20 mg/Kg administered ip 60 mins before iv administration of NMDA in the lethal dose of 90 mg/Kg. Type of assay: functional. Put shortly: (§1)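 Male ddY mice (20-28 g), groups of 10, given test compound in saline by intraperitoneal injection. 60 min later they were challenged with a lethal intravenous dose of NMDA (90 mg/kg) in saline. The read-out is protection from NMDA-induced death.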

The test system of assay [2] is Mus musculus. The assay can be described thus: Percentage protection against NMDA-induced lethality in mice by the compound at 40 mg/Kg administered ip 60 mins before iv administration of NMDA in the lethal dose of 90 mg/Kg. Type of assay: functional. Put shortly: as §1
Assay [3] addresses Glutamate NMDA receptor. Put plainly: Inhibition of [3H]MK-801 binding to NMDA receptor of rat cerebral cortical synaptic membrane.

Each structure is given as a SMILES string. Some results are limits rather than exact numbers.

For the compound `CCN(CC)C(=O)[C@@]1(c2ccccc2)C[C@H]1CN(C)C`, the Protection in assay [1] is recorded as 10%; in assay [2] it was 40%. In assay [3], this compound returned a 50% inhibitory concentration (IC50) of 88 µM.

`CCN(CC)C(=O)[C@@]1(c2ccccc2)C[C@H]1CN=[N+]=[N-]` returned a 50% inhibitory concentration (IC50) in assay [3] greater than 100 µM. On the same count and under the same terms, as for `CCN(CC)C(=O)[C@@]1(c2ccccc2)C[C@H]1C=O`, the figure is greater than 100 µM. On to `CCN(CC)C(=O)[C@@]1(c2ccccc2)C[C@H]1CCN`, for which the figures for the Protection in assay [1] and in assay [2] were 30% and 20%, respectively. Also, the half-inhibitory concentration (IC50) in assay [3] worked out at 10 µM.

Turning to `CCOC(=O)[C@@]1(c2ccccc2)C[C@H]1CN`, the IC50 in assay [3] is greater than 100 µM. The same measure, in the same setting: as for `CCN(CC)C(=O)[C@@]1(c2ccccc2)C[C@H]1Cn1ccnc1C`, the figure is greater than 100 µM; as for `CCN(CC)C(=O)[C@@]1(c2ccccc2)C[C@H]1CO`, greater than 100 µM. For the compound `CCN(CC)C(=O)[C@@]1(c2ccccc2)C[C@H]1CNC`, the Protection in assay [1] stood at 20%; in assay [2], 30%. The compound also returned a half-maximal inhibitory concentration (IC50) in assay [3] of 13 µM.

`NC[C@@H]1C[C@@]1(C(=O)O)c1ccccc1`: the IC50 in assay [3] was greater than 100 µM. Regarding `CCN(CC)C(=O)[C@@]1(c2ccccc2)C[C@H]1CN` [LEVOMILNACIPRAN], the Protection in assay [1] is 60%; in assay [2], 100%. The compound further came in with an IC50 in assay [3] of 6.3 µM.
